Among the data in ChEMBL document CHEMBL1152541, “Staurosporine tethered peptide ligands that target cAMP-dependent protein kinase (PKA): optimization and selectivity profiling” (Bioorg Med Chem, 2009) are Activity and inhibition values, retold here.

For experiment [1], the system named is Mast/stem cell growth factor receptor Kit (Homo sapiens), P10721 [D816V]. As to the kind of experiment: Binding affinity to human KIT D816V mutant at 500 nM by cell-based competition binding assay relative to control in presence of DTT. In outline: (§1)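 Competition binding screen (Ambit) across a panel of 90 kinases, scoring test ligand displacement of each kinase's binding relative to control. The screen ran under reducing conditions with 7.5 mM DTT.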

The target of experiment [2] is Dual specificity mitogen-activated protein kinase kinase 1 (Homo sapiens) (UniProt Q02750). As to the kind of experiment: Binding affinity to human MEK1 at 500 nM by cell-based competition binding assay relative to control in presence of DTT. In outline:
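Kinase binding profile from a commercial panel of 90 kinases, run as a competitive binding assay. The panel was screened under reducing conditions of 7.5 mM DTT. Signal was compared with the untreated control.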

For experiment [3], the target named is Receptor-type tyrosine-protein kinase FLT3 (Homo sapiens) (UniProt P36888). As to the kind of experiment: Binding affinity to human FLT3 at 500 nM by cell-based competition binding assay relative to control in presence of DTT. A digest of the protocol: (§2)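 Commercial (Ambit) competitive kinase-binding panel of 90 kinases measured the binding profile. Run under reducing conditions of 7.5 mM DTT. Binding is expressed relative to control.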

Experiment [4] deals with T1, Activin receptor type-1B (Homo sapiens) (UniProt P36896).
T1 sequence (whole entry): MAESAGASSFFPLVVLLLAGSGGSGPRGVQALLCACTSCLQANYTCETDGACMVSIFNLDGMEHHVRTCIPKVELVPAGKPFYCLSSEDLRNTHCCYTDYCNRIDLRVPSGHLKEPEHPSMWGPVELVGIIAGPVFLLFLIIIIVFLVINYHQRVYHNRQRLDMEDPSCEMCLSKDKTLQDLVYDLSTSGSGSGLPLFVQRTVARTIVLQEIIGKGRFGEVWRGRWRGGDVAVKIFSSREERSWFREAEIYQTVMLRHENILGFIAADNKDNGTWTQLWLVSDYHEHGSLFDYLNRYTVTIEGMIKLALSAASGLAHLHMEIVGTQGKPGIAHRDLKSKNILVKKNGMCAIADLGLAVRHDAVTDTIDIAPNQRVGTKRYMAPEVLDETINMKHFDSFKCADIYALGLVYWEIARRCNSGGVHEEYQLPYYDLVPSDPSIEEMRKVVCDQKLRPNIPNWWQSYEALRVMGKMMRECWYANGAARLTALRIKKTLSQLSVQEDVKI
As to the kind of experiment: Binding affinity to human ACVR1B at 200 nM by cell-based competition binding assay relative to control in presence of DTT. In outline:
(§3)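 Kinase binding profiling ran on a commercial (Ambit) competitive binding screen against a panel of 90 kinases. The screen used reducing conditions with 7.5 mM DTT. To withstand the DTT, the bivalent ligand was tested as its amide isostere, with the disulfide replaced. A staurosporine derivative carrying a 3 β-alanine linker was run as the reference compound.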

Experiment [5] deals with Cyclin-dependent kinase 19 (Homo sapiens) (UniProt Q9BWU1). As to the kind of experiment: Binding affinity to human CDK11 at 200 nM by cell-based competition binding assay relative to control in presence of DTT. In outline:
as §3

Experiment [6] addresses Cyclin-dependent kinase 16 (Homo sapiens) (UniProt Q00536). As to the kind of experiment: Binding affinity to human PCTK1 at 200 nM by cell-based competition binding assay relative to control in presence of DTT.
Experiment [7] is described as follows: Inhibition of PKA assessed as [gamma-32P]ATP labeling of kemptide at 33 to 100 nM by liquid scintillation counting in presence of DTT.
The test system of experiment [8] is Epidermal growth factor receptor (Homo sapiens), P00533 [L858R]. As to the kind of experiment: Binding affinity to human EGFR L858R mutant at 200 nM by cell-based competition binding assay relative to control in presence of DTT. A digest of the protocol:
as §2

Experiment [9] concerns the target Tyrosine-protein kinase receptor UFO (Homo sapiens) (UniProt P30530). As to the kind of experiment: Binding affinity to human AXL at 200 nM by cell-based competition binding assay relative to control in presence of DTT. A digest of the protocol:
as §3

Experiment [10] concerns the target Hepatocyte growth factor receptor (Homo sapiens) (UniProt P08581). As to the kind of experiment: Binding affinity to human MET at 200 nM by cell-based competition binding assay relative to control in presence of DTT.
The target of experiment [11] is T2, Serine/threonine-protein kinase DCLK1 (Homo sapiens) (UniProt O15075).
T2 sequence (whole entry): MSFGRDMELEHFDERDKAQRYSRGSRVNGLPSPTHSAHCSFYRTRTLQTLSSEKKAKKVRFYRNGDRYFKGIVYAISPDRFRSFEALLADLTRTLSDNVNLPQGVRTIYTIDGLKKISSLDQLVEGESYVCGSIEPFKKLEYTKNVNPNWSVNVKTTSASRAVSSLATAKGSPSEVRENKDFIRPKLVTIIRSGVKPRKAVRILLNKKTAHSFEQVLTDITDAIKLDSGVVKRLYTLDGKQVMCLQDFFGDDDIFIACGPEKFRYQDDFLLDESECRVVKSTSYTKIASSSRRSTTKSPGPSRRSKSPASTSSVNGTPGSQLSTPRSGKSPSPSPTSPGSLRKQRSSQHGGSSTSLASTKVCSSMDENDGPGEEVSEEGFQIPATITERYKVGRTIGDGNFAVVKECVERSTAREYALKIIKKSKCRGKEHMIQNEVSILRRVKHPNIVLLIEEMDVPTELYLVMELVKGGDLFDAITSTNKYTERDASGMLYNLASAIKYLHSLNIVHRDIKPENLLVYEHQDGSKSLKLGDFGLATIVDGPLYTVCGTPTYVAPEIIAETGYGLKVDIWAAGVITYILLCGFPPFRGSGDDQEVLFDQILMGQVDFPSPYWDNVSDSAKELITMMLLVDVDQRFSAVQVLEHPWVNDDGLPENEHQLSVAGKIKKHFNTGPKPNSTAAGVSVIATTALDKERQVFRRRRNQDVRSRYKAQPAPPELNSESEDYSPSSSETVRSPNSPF
As to the kind of experiment: Binding affinity to human DCAMKL1 at 50 nM by cell-based competition binding assay relative to control in presence of DTT. A digest of the protocol:
as §2

Experiment [12] concerns Mast/stem cell growth factor receptor Kit (Homo sapiens), P10721 [V559D,T670I]. As to the kind of experiment: Binding affinity to human KIT V559D,T670I mutant at 50 nM by cell-based competition binding assay relative to control in presence of DTT. In outline:
as §1

In experiment [13] the test system is Serine/threonine-protein kinase B-raf (Homo sapiens), P15056 [V600E]. As to the kind of experiment: Binding affinity to human BRAF V600E mutant at 50 nM by cell-based competition binding assay relative to control in presence of DTT. In outline:
as §3

The target in experiment [14] is Mitogen-activated protein kinase kinase kinase 4 (Homo sapiens) (UniProt Q9Y6R4). As to the kind of experiment: Binding affinity to human MAP3K4 at 50 nM by cell-based competition binding assay relative to control in presence of DTT. In outline:
as §1

Calls of active or inactive are those of the source. The calls are words filed in the database; no cut-off is given here. *1 amine or outer side, *2 acyl side, *3 side chain or, on linkers, in order; H or OH if unused. Where a SMILES comes first, the peptide text is derived from it. Bridges are numbered along the chain shown (N, C = ends). [ ]: non-standard residue; d: D form. The star is where a group is joined. Staurosporine = CO[C@@H]1[C@H](N(C)*)C[C@H]2O[C@]1(C)n1c3ccccc3c3c4c(c5c6ccccc6n2c5c31)C(=O)NC4; Suc = O=C(CCC(=O)[*:2])[*:1]; Dap = NC[C@H](N)C(=O)O; βAla = NCCC(=O)O

Serine/threonine-protein kinase B-raf (Homo sapiens), P15056 [V600E], sequence (P15056 whole entry V600E): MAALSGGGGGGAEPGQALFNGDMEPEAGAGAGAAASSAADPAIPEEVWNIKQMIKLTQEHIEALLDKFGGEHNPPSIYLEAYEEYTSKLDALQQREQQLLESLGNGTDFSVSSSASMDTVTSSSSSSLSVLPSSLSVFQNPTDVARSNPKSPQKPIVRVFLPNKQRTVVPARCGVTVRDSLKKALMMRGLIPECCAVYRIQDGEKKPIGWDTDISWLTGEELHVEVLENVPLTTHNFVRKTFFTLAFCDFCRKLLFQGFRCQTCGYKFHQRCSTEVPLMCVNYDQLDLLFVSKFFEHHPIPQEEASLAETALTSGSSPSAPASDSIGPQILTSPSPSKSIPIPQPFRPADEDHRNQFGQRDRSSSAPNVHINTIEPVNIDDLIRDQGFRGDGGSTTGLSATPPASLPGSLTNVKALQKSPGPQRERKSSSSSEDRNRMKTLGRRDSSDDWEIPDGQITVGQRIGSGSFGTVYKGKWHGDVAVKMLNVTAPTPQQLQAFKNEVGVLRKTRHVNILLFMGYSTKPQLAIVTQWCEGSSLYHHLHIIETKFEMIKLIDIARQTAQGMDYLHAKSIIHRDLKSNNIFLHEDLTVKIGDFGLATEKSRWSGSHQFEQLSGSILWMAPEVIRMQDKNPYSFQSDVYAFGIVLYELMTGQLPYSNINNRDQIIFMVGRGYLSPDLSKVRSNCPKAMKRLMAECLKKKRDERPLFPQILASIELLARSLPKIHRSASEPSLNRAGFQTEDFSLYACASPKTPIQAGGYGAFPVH
Mitogen-activated protein kinase kinase kinase 4 (Homo sapiens), sequence (Q9Y6R4 whole entry): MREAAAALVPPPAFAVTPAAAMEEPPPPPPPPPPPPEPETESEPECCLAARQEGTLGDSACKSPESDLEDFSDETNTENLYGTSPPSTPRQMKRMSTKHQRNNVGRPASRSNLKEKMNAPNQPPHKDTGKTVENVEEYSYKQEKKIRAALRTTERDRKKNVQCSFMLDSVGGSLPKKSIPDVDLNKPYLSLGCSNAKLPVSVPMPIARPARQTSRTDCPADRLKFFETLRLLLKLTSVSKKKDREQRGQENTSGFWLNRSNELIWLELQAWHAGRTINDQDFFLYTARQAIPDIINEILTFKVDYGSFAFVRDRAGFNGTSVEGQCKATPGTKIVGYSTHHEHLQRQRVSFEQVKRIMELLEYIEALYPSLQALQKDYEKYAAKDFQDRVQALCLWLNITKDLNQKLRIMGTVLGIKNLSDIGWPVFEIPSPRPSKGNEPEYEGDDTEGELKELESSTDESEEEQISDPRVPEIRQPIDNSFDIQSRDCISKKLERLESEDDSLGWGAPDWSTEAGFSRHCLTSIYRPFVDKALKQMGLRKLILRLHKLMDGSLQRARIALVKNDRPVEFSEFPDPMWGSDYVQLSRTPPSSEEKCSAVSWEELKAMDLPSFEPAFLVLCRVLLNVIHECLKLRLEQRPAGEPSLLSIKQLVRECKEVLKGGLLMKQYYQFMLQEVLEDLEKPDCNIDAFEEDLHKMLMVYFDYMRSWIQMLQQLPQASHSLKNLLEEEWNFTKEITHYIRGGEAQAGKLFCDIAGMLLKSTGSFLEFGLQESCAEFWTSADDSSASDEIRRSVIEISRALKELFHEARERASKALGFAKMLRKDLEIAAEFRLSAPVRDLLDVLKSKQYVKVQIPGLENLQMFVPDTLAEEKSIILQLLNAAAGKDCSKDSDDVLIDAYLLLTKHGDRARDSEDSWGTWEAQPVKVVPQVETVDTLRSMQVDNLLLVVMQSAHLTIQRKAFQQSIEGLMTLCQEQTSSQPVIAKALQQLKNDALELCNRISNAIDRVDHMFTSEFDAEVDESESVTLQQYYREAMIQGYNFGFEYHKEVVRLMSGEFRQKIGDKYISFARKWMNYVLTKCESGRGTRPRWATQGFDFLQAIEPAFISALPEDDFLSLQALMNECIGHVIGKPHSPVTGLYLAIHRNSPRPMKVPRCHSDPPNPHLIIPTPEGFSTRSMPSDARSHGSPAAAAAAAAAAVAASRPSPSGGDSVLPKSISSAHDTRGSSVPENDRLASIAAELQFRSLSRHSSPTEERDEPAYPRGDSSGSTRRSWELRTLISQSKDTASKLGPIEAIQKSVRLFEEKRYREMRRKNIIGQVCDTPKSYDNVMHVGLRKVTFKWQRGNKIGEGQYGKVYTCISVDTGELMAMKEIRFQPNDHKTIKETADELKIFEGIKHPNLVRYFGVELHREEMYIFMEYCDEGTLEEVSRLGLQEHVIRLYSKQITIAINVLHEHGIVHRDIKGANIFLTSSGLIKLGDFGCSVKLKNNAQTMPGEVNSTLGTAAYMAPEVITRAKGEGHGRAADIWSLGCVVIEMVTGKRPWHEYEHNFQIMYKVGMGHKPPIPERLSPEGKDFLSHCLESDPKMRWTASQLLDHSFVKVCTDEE
Cyclin-dependent kinase 16 (Homo sapiens), sequence (Q00536 whole entry): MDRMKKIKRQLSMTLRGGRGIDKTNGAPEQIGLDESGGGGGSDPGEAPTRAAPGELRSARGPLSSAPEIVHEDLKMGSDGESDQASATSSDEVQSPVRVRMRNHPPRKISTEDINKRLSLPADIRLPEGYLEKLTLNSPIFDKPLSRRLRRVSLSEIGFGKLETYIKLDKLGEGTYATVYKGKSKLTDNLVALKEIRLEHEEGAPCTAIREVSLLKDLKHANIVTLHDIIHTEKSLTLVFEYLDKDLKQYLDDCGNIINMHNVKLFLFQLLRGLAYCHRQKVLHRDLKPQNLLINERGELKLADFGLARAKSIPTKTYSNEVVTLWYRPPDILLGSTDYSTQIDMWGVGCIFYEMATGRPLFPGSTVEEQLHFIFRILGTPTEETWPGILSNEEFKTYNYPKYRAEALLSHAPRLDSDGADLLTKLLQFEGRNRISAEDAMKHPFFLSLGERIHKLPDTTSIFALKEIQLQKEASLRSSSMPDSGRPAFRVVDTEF
Dual specificity mitogen-activated protein kinase kinase 1 (Homo sapiens), sequence (Q02750 whole entry): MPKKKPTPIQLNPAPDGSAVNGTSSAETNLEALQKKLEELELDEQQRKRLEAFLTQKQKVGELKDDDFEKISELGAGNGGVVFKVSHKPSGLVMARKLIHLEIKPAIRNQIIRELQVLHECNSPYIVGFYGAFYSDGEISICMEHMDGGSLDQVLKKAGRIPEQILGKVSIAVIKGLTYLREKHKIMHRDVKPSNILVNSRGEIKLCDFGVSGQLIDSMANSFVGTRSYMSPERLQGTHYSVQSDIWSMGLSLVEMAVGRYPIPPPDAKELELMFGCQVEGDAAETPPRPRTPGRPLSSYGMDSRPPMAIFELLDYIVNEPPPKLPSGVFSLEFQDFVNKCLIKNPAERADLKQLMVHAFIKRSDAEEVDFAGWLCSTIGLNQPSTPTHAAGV
Hepatocyte growth factor receptor (Homo sapiens), sequence (P08581 whole entry): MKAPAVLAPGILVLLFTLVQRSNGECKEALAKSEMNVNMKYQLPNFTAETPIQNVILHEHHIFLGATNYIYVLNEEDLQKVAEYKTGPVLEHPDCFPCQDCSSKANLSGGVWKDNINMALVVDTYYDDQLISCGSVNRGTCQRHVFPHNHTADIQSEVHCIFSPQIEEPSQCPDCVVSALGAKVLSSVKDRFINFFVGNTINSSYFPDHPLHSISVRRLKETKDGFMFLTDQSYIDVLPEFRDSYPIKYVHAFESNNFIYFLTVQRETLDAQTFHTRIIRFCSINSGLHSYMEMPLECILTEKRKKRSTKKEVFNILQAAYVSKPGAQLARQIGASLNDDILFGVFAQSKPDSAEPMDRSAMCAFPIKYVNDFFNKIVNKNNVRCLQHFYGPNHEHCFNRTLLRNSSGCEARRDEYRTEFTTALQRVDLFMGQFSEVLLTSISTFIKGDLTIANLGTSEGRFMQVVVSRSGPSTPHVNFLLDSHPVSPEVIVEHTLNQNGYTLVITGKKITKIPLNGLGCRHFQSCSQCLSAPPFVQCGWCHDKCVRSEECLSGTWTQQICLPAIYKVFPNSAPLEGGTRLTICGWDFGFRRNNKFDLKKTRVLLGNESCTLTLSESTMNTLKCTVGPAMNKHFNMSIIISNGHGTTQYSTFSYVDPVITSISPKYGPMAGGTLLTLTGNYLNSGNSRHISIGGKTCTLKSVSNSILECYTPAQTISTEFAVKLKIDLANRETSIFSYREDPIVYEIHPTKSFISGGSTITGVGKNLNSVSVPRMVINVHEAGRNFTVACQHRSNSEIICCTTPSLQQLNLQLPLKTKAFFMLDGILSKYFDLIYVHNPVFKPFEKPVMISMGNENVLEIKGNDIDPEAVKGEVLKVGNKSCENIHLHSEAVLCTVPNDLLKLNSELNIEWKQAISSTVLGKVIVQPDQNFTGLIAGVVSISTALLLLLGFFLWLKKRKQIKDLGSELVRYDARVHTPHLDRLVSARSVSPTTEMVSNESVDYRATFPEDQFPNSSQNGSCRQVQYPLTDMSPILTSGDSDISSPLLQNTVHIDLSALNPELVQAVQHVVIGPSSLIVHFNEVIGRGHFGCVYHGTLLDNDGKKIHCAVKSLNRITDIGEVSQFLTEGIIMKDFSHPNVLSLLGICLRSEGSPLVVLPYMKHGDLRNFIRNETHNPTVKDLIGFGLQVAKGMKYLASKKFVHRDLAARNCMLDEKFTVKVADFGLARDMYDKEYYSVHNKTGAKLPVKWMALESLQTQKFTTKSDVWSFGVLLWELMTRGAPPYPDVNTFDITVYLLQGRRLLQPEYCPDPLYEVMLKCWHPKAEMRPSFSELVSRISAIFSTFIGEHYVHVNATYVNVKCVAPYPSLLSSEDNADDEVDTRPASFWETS

On to `CO[C@@H]1[C@H](N(C)C(=O)CCC(=O)NCCC(=O)NCCC(=O)NCCC(N)=O)C[C@H]2O[C@]1(C)n1c3ccccc3c3c4c(c5c6ccccc6n2c5c31)C(=O)NC4`, for which the Activity amounted to 1% in experiment [1], 100% in experiment [2] and 0.35% in [3].

In the case of `CO[C@@H]1[C@H](N(C)C(=O)CCC(=O)NCCC(=O)NCCC(=O)NCCC(=O)NCCC(=O)NCCC(=O)NCCC(=O)NCCC(=O)N[C@H]2CSSC[C@@H](C(=O)NCC(N)=O)NC(=O)CNC(=O)[C@H](Cc3ccccc3)NC(=O)[C@H](C(C)C)NC(=O)[C@H](CCCNC(=N)N)NC(=O)[C@H](Cc3ccccc3)NC(=O)[C@H](C(C)C)NC2=O)C[C@H]2O[C@]1(C)n1c3ccccc3c3c4c(c5c6ccccc6n2c5c31)C(=O)NC4` ({Staurosporine-Suc-βAla-βAla-βAla-βAla-βAla-βAla-βAla}-CVFRVFGCG-NH2; disulfide 1-8), the Activity in experiment [4] stood at 95%; in experiment [5] it was 87%; in experiment [6], 94%; in experiment [8] it was 86%; in [9] it was 58%; in [10] it was 77%. In addition, in [7], the inhibition result was “inactive”.

`CO[C@@H]1[C@H](N(C)C(=O)CCC(=O)NCCC(=O)NCCC(=O)NCCC(=O)NCCC(=O)NCCC(=O)NCCC(=O)NCCC(=O)N[C@H]2CNC(=O)C[C@@H](C(N)=O)NC(=O)CNC(=O)[C@H](Cc3ccccc3)NC(=O)[C@H](C(C)C)NC(=O)[C@H](CCCNC(=N)N)NC(=O)[C@H](Cc3ccccc3)NC(=O)[C@H](C(C)C)NC2=O)C[C@H]2O[C@]1(C)n1c3ccccc3c3c4c(c5c6ccccc6n2c5c31)C(=O)NC4` ({Staurosporine-Suc-βAla-βAla-βAla-βAla-βAla-βAla-βAla}-[Dap]VFRVFGD-NH2; lactam 1-8): the Activity in experiment [11] is 95%; in experiment [12], 59%; in experiment [13], 84%; in experiment [14], 96%. The inhibition result in experiment [7] is “Active”.
